One block for each molecule: values may come before it.
Columns and labels:
Assay type in all cases: ADME, organism-based; call rule not given here
Kidney [1] = experiment: Drug uptake in Sprague-Dawley rat kidney at 0.18 nmol, iv after 2 mins by PET scanning; conditions: in vivo
How it was run: (§1)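 Male Sprague-Dawley rats (6–8 weeks old), isoflurane-anesthetized, prone. ROIs on lung, heart, kidney, liver, small intestine and cardiac blood pool. Uptake decay-corrected to injection time and expressed as SUV (body-weight normalized). n = 4, mean ± SD.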

Blood [2] = experiment: Drug uptake in Sprague-Dawley rat cardiac blood pool at 0.18 nmol, iv up to 30 mins by PET scanning; conditions: in vivo, 0.5 h
How it was run: (§2)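 Isoflurane-anesthetized male Sprague-Dawley rats lay prone and received an iv bolus of [11C]radioligand in 200 μL. 3D list-mode emission scans ran 30 min from injection. Regions of interest were drawn on the organs and cardiac blood pool. Uptake was decay-corrected to injection time and expressed as SUV (normalized to injected radioactivity and body weight). Values are mean of n = 4.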

Kidney [3] = experiment: Drug uptake in Sprague-Dawley rat kidney at 0.18 nmol, iv pretreated with unlabeled (R)-PK11195 by PET scanning; conditions: in vivo; how it was run: as §1
Heart [4] = experiment: Drug uptake in Sprague-Dawley rat heart at 0.18 nmol, iv after 2 mins by PET scanning; conditions: in vivo; how it was run: as §2
Lung [5] = experiment: Drug uptake in Sprague-Dawley rat lung at 0.18 nmol, iv up to 30 mins by PET scanning; conditions: in vivo, 0.5 h; how it was run: as §1
Heart [6] = experiment: Drug uptake in Sprague-Dawley rat heart at 0.18 nmol, iv after 27.5 mins by PET scanning; conditions: in vivo; how it was run: as §2
Heart [7] = experiment: Drug uptake in Sprague-Dawley rat heart at 0.18 nmol, iv pretreated with unlabeled AC-5216 by PET scanning; conditions: in vivo
How it was run: (§3)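 Isoflurane-anesthetized Sprague-Dawley rats underwent 30-min PET after iv [11C]radioligand, with unlabeled blocker given iv 1 min before tracer. Blockers were (R)-PK11195 at 3.0 mg/kg or AC-5216 at 1.0 mg/kg in 300 μL saline with 10% ethanol and 5% polysorbate 80. Regional uptake was decay-corrected SUV (n = 4).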

Lung [8] = experiment: Drug uptake in Sprague-Dawley rat lung at 0.18 nmol, iv pretreated with unlabeled AC-5216 by PET scanning; conditions: in vivo; how it was run: as §1
Kidney [9] = experiment: Drug uptake in Sprague-Dawley rat kidney at 0.18 nmol, iv up to 30 mins by PET scanning; conditions: in vivo, 0.5 h; how it was run: as §1
Lung [10] = experiment: Drug uptake in Sprague-Dawley rat lung at 0.18 nmol, iv pretreated with unlabeled (R)-PK11195 by PET scanning; conditions: in vivo; how it was run: as §1
Lung [11] = experiment: Drug uptake in Sprague-Dawley rat lung at 0.18 nmol, iv after 2 mins by PET scanning; conditions: in vivo; how it was run: as §1
Liver [12] = experiment: Drug uptake in Sprague-Dawley rat liver at 0.18 nmol, iv pretreated with unlabeled (R)-PK11195 measured after 27.5 mins by PET scanning relative to control; conditions: in vivo
How it was run: (§4)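 Male Sprague-Dawley rats, 6-8 weeks old, under isoflurane, prone. An unlabeled TSPO blocking ligand (3.0 mg/kg) was injected 1 min before the iv radioligand (16-18 MBq/200 μL). A liver ROI was decay-corrected and expressed as SUV normalized to injected activity and body weight. The 27.5-min value was compared with unblocked controls; n = 4.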

Liver [13] = experiment: Drug uptake in Sprague-Dawley rat liver at 0.18 nmol, iv pretreated unlabeled AC-5216 measured after 27.5 mins by PET scanning relative to control; conditions: in vivo
How it was run: (§5)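 Male Sprague-Dawley rats, 6-8 weeks, isoflurane-anesthetized. A blocking TSPO ligand (1.0 mg/kg, in 300 μL saline with 10% ethanol and 5% polysorbate 80) was injected 1 min before iv radioligand (16-18 MBq/200 μL). Liver ROI as decay-corrected SUV (injected activity, body weight), 27.5-min value versus controls; n = 4.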

Liver [14] = experiment: Drug uptake in Sprague-Dawley rat liver at 0.18 nmol, iv after 27.5 mins by PET scanning; conditions: in vivo; how it was run: as §1
Intestine [15] = experiment: Drug uptake in Sprague-Dawley rat small intestine at 0.18 nmol, iv up to 30 mins by PET scanning; conditions: in vivo, 0.5 h; how it was run: as §1
Kidney [16] = experiment: Drug uptake in Sprague-Dawley rat kidney at 0.18 nmol, iv after 27.5 mins by PET scanning; conditions: in vivo; how it was run: as §1
Kidney [17] = experiment: Drug uptake in Sprague-Dawley rat kidney at 0.18 nmol, iv pretreated with unlabeled AC-5216 by PET scanning; conditions: in vivo; how it was run: as §1
Lung [18] = experiment: Drug uptake in Sprague-Dawley rat lung at 0.18 nmol, iv after 27.5 mins by PET scanning; conditions: in vivo; how it was run: as §1
Blood [19] = experiment: Drug uptake in Sprague-Dawley rat cardiac blood pool at 0.18 nmol, iv after 2 mins by PET scanning; conditions: in vivo; how it was run: as §2
Blood [20] = experiment: Drug uptake in Sprague-Dawley rat cardiac blood pool at 0.18 nmol, iv after 27.5 mins by PET scanning; conditions: in vivo; how it was run: as §2
Liver [21] = experiment: Drug uptake in Sprague-Dawley rat liver at 0.18 nmol, iv after 2 mins by PET scanning; conditions: in vivo; how it was run: as §1
Heart [22] = experiment: Drug uptake in Sprague-Dawley rat heart at 0.18 nmol, iv pretreated with unlabeled (R)-PK11195 by PET scanning; conditions: in vivo; how it was run: as §3
Heart [23] = experiment: Drug uptake in Sprague-Dawley rat heart at 0.18 nmol, iv up to 30 mins by PET scanning; conditions: in vivo, 0.5 h; how it was run: as §2
Liver [24] = experiment: Drug uptake in Sprague-Dawley rat liver at 0.18 nmol, iv up to 30 mins by PET scanning; conditions: in vivo, 0.5 h; how it was run: as §1
Liver [25] = experiment: Drug uptake in Sprague-Dawley rat liver at 0.13 nmol, iv pretreated with unlabeled AC-5216 measured after 27.5 mins by PET scanning relative to control; conditions: in vivo; how it was run: as §5
Lung [26] = experiment: Drug uptake in Sprague-Dawley rat lung at 0.13 nmol, iv after 27.5 mins by PET scanning; conditions: in vivo; how it was run: as §1
Heart [27] = experiment: Drug uptake in Sprague-Dawley rat heart at 0.13 nmol, iv pretreated with unlabeled AC-5216 by PET scanning; conditions: in vivo; how it was run: as §3
Heart [28] = experiment: Drug uptake in Sprague-Dawley rat heart at 0.13 nmol, iv after 2 mins by PET scanning; conditions: in vivo; how it was run: as §2
Kidney [29] = experiment: Drug uptake in Sprague-Dawley rat kidney at 0.13 nmol, iv pretreated with unlabeled (R)-PK11195 by PET scanning; conditions: in vivo; how it was run: as §3
Heart [30] = experiment: Drug uptake in Sprague-Dawley rat heart at 0.13 nmol, iv pretreated with unlabeled (R)-PK11195 by PET scanning; conditions: in vivo; how it was run: as §3
Kidney [31] = experiment: Drug uptake in Sprague-Dawley rat kidney at 0.13 nmol, iv after 27.5 mins by PET scanning; conditions: in vivo; how it was run: as §2
Blood [32] = experiment: Drug uptake in Sprague-Dawley rat cardiac blood pool at 0.13 nmol, iv up to 30 mins by PET scanning; conditions: in vivo, 0.5 h; how it was run: as §2
Lung [33] = experiment: Drug uptake in Sprague-Dawley rat lung at 0.13 nmol, iv up to 30 mins by PET scanning; conditions: in vivo, 0.5 h; how it was run: as §1
Intestine [34] = experiment: Drug uptake in Sprague-Dawley rat small intestine at 0.13 nmol, iv up to 30 mins by PET scanning; conditions: in vivo, 0.5 h; how it was run: as §1
Blood [35] = experiment: Drug uptake in Sprague-Dawley rat cardiac blood pool at 0.13 nmol, iv after 27.5 mins by PET scanning; conditions: in vivo; how it was run: as §2
Heart [36] = experiment: Drug uptake in Sprague-Dawley rat heart at 0.13 nmol, iv up to 30 mins by PET scanning; conditions: in vivo, 0.5 h; how it was run: as §2
Liver [37] = experiment: Drug uptake in Sprague-Dawley rat liver at 0.13 nmol, iv up to 30 mins by PET scanning; conditions: in vivo, 0.5 h; how it was run: as §1
Kidney [38] = experiment: Drug uptake in Sprague-Dawley rat kidney at 0.13 nmol, iv up to 30 mins by PET scanning; conditions: in vivo, 0.5 h; how it was run: as §1
Liver [39] = experiment: Drug uptake in Sprague-Dawley rat liver at 0.13 nmol, iv pretreated with unlabeled (R)-PK11195 measured after 27.5 mins by PET scanning relative to control; conditions: in vivo; how it was run: as §4
Lung [40] = experiment: Drug uptake in Sprague-Dawley rat lung at 0.13 nmol, iv pretreated with unlabeled (R)-PK11195 by PET scanning; conditions: in vivo; how it was run: as §1
Lung [41] = experiment: Drug uptake in Sprague-Dawley rat lung at 0.13 nmol, iv pretreated with unlabeled AC-5216 by PET scanning; conditions: in vivo; how it was run: as §1
Liver [42] = experiment: Drug uptake in Sprague-Dawley rat liver at 0.13 nmol, iv after 27.5 mins by PET scanning; conditions: in vivo; how it was run: as §1
Heart [43] = experiment: Drug uptake in Sprague-Dawley rat heart at 0.13 nmol, iv after 27.5 mins by PET scanning; conditions: in vivo; how it was run: as §2
Blood [44] = experiment: Drug uptake in Sprague-Dawley rat cardiac blood pool at 0.13 nmol, iv after 2 mins by PET scanning; conditions: in vivo; how it was run: as §2
Liver [45] = experiment: Drug uptake in Sprague-Dawley rat liver at 0.13 nmol, iv after 2 mins by PET scanning; conditions: in vivo; how it was run: as §1
Kidney [46] = experiment: Drug uptake in Sprague-Dawley rat kidney at 0.13 nmol, iv after 2 mins by PET scanning; conditions: in vivo; how it was run: as §2
Lung [47] = experiment: Drug uptake in Sprague-Dawley rat lung at 0.13 nmol, iv after 2 mins by PET scanning; conditions: in vivo; how it was run: as §1
Kidney [48] = experiment: Drug uptake in Sprague-Dawley rat kidney at 0.13 nmol, iv pretreated with unlabeled AC-5216 by PET scanning; conditions: in vivo; how it was run: as §1

SUV (Kidney [1]): 3.3 | Drug uptake (Blood [2]): Active | Drug uptake (Kidney [3]): Not Active | SUV (Heart [4]): 4.6 | Drug uptake (Lung [5]): Active | SUV (Heart [6]): 0.9 | Drug uptake (Heart [7]): Not Active | Drug uptake (Lung [8]): Not Active | Drug uptake (Kidney [9]): Active | Drug uptake (Lung [10]): Not Active | SUV (Lung [11]): 3.4 | fold change (FC) (Liver [12]): 1.5 | fold change (FC) (Liver [13]): 1.5 | SUV (Liver [14]): 0.5 | Drug uptake (Intestine [15]): Active | SUV (Kidney [16]): 1 | Drug uptake (Kidney [17]): Not Active | SUV (Lung [18]): 0.5 | SUV (Blood [19]): 3 | SUV (Blood [20]): 0.4 | SUV (Liver [21]): 1.6 | Drug uptake (Heart [22]): Not Active | Drug uptake (Heart [23]): Active | Drug uptake (Liver [24]): Active
Compound: CCN(Cc1cccnc1)C(=O)Cn1c(=O)n([11CH3])c2cnc(-c3ccccc3)nc21

fold change (FC) (Liver [25]): 1.5 | SUV (Lung [26]): 0.5 | Drug uptake (Heart [27]): Not Active | SUV (Heart [28]): 4.6 | Drug uptake (Kidney [29]): Not Active | Drug uptake (Heart [30]): Not Active | SUV (Kidney [31]): 1 | Drug uptake (Blood [32]): Active | Drug uptake (Lung [33]): Active | Drug uptake (Intestine [34]): Active | SUV (Blood [35]): 0.4 | Drug uptake (Heart [36]): Active | Drug uptake (Liver [37]): Active | Drug uptake (Kidney [38]): Active | fold change (FC) (Liver [39]): 1.5 | Drug uptake (Lung [40]): Not Active | Drug uptake (Lung [41]): Not Active | SUV (Liver [42]): 0.5 | SUV (Heart [43]): 0.9 | SUV (Blood [44]): 3 | SUV (Liver [45]): 1.6 | SUV (Kidney [46]): 3.3 | SUV (Lung [47]): 3.4 | Drug uptake (Kidney [48]): Not Active
Compound: CN(Cc1cccnc1)C(=O)Cn1c(=O)n([11CH3])c2cnc(-c3ccccc3)nc21

Source: ChEMBL document CHEMBL2203116, “Synthesis and evaluation of novel carbon-11 labeled oxopurine analogues for positron emission tomography imaging of translocator protein (18 kDa) in peripheral organs” (J Med Chem, 2011)
